TRPC6 inhibitor – blocks the mouse TRPC6 cation channel | B-score at 10 µM | AID 2553 | 310,000 compounds, 1.1% hits | HEK293-TRPC6, membrane potential dye, ACh-evoked depolarization; stronger effect = lower value | Q61143;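 active means B-score under library mean minus 3 SD, initial fluorescence not abnormally high, positive integrated signal ratio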;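 further: B-score derived from integrated fluorescence ratio over the kinetic read; more negative B-score means stronger inhibition of depolarization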
Target sequence (Q61143 whole entry, looked up): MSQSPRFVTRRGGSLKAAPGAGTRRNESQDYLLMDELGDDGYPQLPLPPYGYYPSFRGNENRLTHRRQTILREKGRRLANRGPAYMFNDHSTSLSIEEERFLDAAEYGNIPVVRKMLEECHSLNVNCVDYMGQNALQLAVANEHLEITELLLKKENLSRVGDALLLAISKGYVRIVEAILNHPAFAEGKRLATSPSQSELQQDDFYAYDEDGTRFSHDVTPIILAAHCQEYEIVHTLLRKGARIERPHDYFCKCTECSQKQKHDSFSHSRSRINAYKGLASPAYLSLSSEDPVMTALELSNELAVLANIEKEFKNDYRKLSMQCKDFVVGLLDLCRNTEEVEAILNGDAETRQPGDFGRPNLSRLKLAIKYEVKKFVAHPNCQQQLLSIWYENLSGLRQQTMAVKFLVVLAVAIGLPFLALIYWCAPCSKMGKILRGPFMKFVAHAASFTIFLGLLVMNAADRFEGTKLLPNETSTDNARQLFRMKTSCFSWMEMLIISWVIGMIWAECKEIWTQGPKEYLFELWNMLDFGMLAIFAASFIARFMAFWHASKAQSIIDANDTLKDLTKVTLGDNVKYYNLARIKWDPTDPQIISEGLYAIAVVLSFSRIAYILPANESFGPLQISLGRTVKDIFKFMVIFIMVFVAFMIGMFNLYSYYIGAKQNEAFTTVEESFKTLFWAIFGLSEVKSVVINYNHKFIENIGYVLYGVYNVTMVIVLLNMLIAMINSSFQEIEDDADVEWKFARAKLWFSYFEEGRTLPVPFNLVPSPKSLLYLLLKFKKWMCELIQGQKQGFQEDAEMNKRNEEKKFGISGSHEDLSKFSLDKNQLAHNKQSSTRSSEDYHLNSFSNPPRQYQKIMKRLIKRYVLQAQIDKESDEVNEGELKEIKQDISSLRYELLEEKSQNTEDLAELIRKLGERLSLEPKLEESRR
TRPC6 act – mouse TRPC6 channel activation; Q61143; HEK293-TRPC6 membrane potential dye fluorescence; stronger effect = higher value; B-score at 10 µM; 310,000 compounds, 0.13% hits; AID 2550;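 active means B-score of the integrated fluorescence ratio above library mean plus 3 SD, and starting fluorescence ratio within library mean plus 5 SD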;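 further: higher score means more depolarization so channel activation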
TRPC4 act – TRPC4 (mouse) channel activation | Q9QUQ5 | HEK293 TRPC4beta/mu-opioid, Fluo4 calcium fluorescence; stronger effect = higher value | B-score at 10 µM | 310,000 compounds, 0.49% hits;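 active means B-score above 5 SD of library B-scores, and initial fluorescence ratio not above library mean plus 5 SD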;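 further: positive B-score marks a calcium rise read as TRPC4 activation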
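Assay system: HEK293 stable line with TRPC4beta plus mu-opioid receptor. Times: dye 45 min RT, read 110 s. Measured by: kinetic Fluo4 calcium fluorescence. Measure: B score of integrated ratio. Controls: assay buffer as low control, maximal DAMGO as high control.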
TRPC4 potent – TRPC4 (mouse) allosteric potentiation; 310,000 compounds, 0.42% hits; AID 2227; HEK293 TRPC4beta/mu-opioid, DAMGO EC20, Fluo-4 Ca2+ flux; stronger effect = higher value; B-score at 10 µM; Q9QUQ5;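 active means B-score of calcium response area above 5 SD of library B-scores, with initial fluorescence ratio within 5 SD of library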;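 further: B-score of integrated fluorescence ratio over time as area under calcium response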
TRPC4 inh – inhibitors of mouse TRPC4 channel; HEK293 TRPC4beta/mu-opioid, DAMGO-evoked Fluo4 calcium flux; stronger effect = lower value; 300,000 compounds, 0.39% hits; B-score at 10 µM;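 active means B-score over 3 SD under the library average, no early fluorescence shift, positive overall ratio signal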
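test system = HEK293 cells with stable TRPC4beta plus mu-opioid receptor expression | detection = Fluo4 Ca2+ flux fluorescence | read-out = integrated fluorescence ratio relative to baseline, converted to per-well B score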
* marks the source's active call; other numbers are inactive results; i = inactive. An excerpt weighted towards active compounds, which were near 2.3% of everything screened.

SMILES | TRPC6 inhibitor | TRPC6 act | TRPC4 act | TRPC4 potent | TRPC4 inh
OC12CCCCC1C(c1ccc3c(c1)OCO3)N(Cc1cccc(F)c1)CC2 (stereo not given) | i | i | i | i | i
CC(=O)N1CCN(c2ccc(NCc3ccccc3)cc2)CC1 | i | i | i | i | i
N#C/C(=C\c1ccc[nH]1)C(=O)Nc1ccccc1[N+](=O)[O-] | i | i | i | i | i
CCOC(=O)c1cc2c(=O)n3ccccc3nc2n(C(C)C)c1=NC(=O)c1c(-c2ccccc2Cl)noc1C | i | i | i | i | -8*
Cc1ccc(S(=O)(=O)N(CC(=O)Nc2ccc(C(N)=O)cc2)C(=O)N2CCN(C)CC2)cc1 | i | i | i | i | i
O=C(C[n+]1cc(-c2ccccc2)n2c1CCC2)N1c2ccccc2Sc2ccccc21 | -5.5* | i | i | i | i
NS(=O)(=O)c1ccc(CCNC(=O)C2CCCN2S(=O)(=O)c2cccc3nsnc23)cc1 (stereo not given) | i | i | i | i | i
O=C(COC(=O)CNS(=O)(=O)c1ccc(Br)cc1Cl)NC1CCCC1 | i | i | i | i | i
CN(C)C(CNc1ncnc2sccc12)c1ccccc1 (stereo not given) | i | i | 75* | i | i
C/C(=N\NC(=O)c1c[nH]c2ccccc12)c1ccccn1 | i | i | i | i | i
COc1cc(OC)c(OC)cc1/C=N/NC(=S)NCC1CCCO1 (stereo not given) | i | i | i | i | i
O=C(O)c1ccc(N/N=C/c2ccc(C(F)(F)F)cc2)cc1 | i | i | i | i | -5*
Cn1c(=O)n(C)c2cc([N+](=O)[O-])c(N3CCN(S(=O)(=O)c4ccc5ccccc5c4)CC3)cc21 | i | i | i | i | i
Cc1ccc(N(CCC#N)C(=O)COC(=O)c2ccccn2)cc1 | i | i | i | i | i
O=C(N/N=C\c1ccc(Br)o1)C1COc2ccccc2O1 (stereo not given) | i | i | i | i | i
COC(=O)c1cccc(Oc2nc3c(c(=O)n(C)c(=O)n3C)n2Cc2ccc(C)cc2)c1 | i | i | i | i | -6*
COc1ccc(CCC(=O)N2CCN(C(=O)c3ccccc3)CC2)cc1 | i | i | i | i | i
O=C(Nc1sc2c(c1C(=O)NCCCO)CCCC2)c1ccccc1 | i | i | i | i | i
CCOc1cc(/C=C2\N=C(SCC)SC2=O)cc([N+](=O)[O-])c1OC(C)=O | i | i | i | i | i
Cc1cc(C)nc(Nc2nc(=O)c3ccccc3s2)n1 | i | i | i | 55* | i
CC(O)(C#CCN1CCCC1)c1ccccc1 (stereo not given) | i | i | i | i | i
CN(CCCNC(=O)c1ccc(/C=N/O)nc1)CCCN(C)Cc1ccccc1 | i | i | i | 13* | i
O=S(=O)(c1ccc(Oc2ccc(Br)cc2)cc1)N1CCOCC1 | i | i | i | 17* | i
CN(CC(=O)Nc1cccc2ccccc12)C(=O)/C=C/c1cccs1 | i | i | i | i | i
CCc1nc2ccccc2c(C(=O)Nc2ccc(C)cc2)c1C | i | i | i | i | i
SMILES | TRPC6 inhibitor | TRPC6 act | TRPC4 act | TRPC4 potent | TRPC4 inh
COc1cc(-c2noc(CCCC(=O)NC3CCCCC3)n2)cc(OC)c1OC | i | i | i | i | i
CCC(C)NS(=O)(=O)c1cc2c3c(c1)CCC(=O)N3CCC2 (stereo not given) | i | i | i | i | i
O=C(c1ccc2c3c(cccc13)CC2)C1CCCN(Cc2ccncc2)C1 (stereo not given) | i | i | 44* | i | i
O=C(NCc1ccccc1)C(=O)NCC1CCCN1S(=O)(=O)c1cccs1 (stereo not given) | i | i | i | i | i
CCc1nc(SCC(=O)N2CCCc3ccccc32)c2oc3ccccc3c2n1 | i | i | i | i | -5*
COc1ccccc1N1CCN(c2ncc(C(=O)N3CCN(c4cccc(Cl)c4)CC3)c3ccccc23)CC1 | i | i | i | 21* | i
CCOC(=O)C1=C(C)N=c2s/c(=C/c3cccc([N+](=O)[O-])c3O)c(=O)n2C1c1ccc(OC)cc1OC (stereo not given) | -5.2* | i | i | i | i
Cc1ccc(-n2cc(CNCCCn3cccn3)c(-c3cccc(C)c3)n2)cc1 | i | i | 43* | i | i
O=S(=O)(NCc1csc(-c2cccs2)n1)c1cccc(C(F)(F)F)c1 | i | i | i | i | i
Cn1c(=O)c2c(nc(SCc3cccnc3)n2Cc2ccc(F)cc2)n(C)c1=O | i | i | i | i | -5*
CCc1cccc(OCC(=O)Nc2ccc(C(=O)O)cc2NC(=O)COc2cccc(CC)c2)c1 | i | i | i | i | -8*
COc1ccc(Cl)cc1NS(=O)(=O)c1cccc(C(=O)NCC2(N(C)C)CCCCC2)c1 | i | i | i | i | i
COC(=O)c1ccc(S(=O)(=O)c2ccc(Cl)cc2)c(N)c1 | i | i | i | i | i
Cc1cc(C)nc(/N=C(\N)Nc2cccc(OCc3ccccc3)c2)n1 | -5.4* | i | i | i | i
CCOC(=O)c1cc(=O)n(Cc2ccccc2C)c2ccccc12 | i | i | i | 15* | i
Cc1ccc(NC(=O)CCN2CCC(Cc3ccccc3)CC2)cc1 | i | i | 96* | i | i
CCc1cccc(OCC(=O)Nc2c[nH]c(=O)[nH]c2=O)c1 | i | i | i | i | i
CCc1ccc(C(C(=O)NC(C)(C)CC)N(Cc2ccco2)C(=O)Cn2nnc3ccccc32)cc1 (stereo not given) | i | i | i | i | i
CC(=O)OCCCN1C(=O)c2cccc3cc(Br)cc(c23)C1=O | i | i | i | i | -6*
CCC1CCCCN1C(=O)CCc1nnc(Cc2cc(OC)ccc2OC)o1 (stereo not given) | i | i | i | i | i
CC(=O)Nc1cccc(C(=O)NCC2(N3CCCCC3)CCCCC2)c1 | i | i | i | i | -6*
CCOc1ccc(CNCCNC(=O)c2nonc2N)cc1 | i | i | i | i | i
CCC(C)NC(=O)c1cc2c(=O)[nH]c3ccc(C)cc3c2s1 (stereo not given) | i | i | i | i | i
Cc1cccn2c(=O)c3cc(C(=O)N(C)C)n(C)c3nc12 | i | i | i | 25* | i
